Test [1] has as its system Staphylococcus aureus. The test can be described thus: Antimicrobial activity against erm(B) and cfr-deficient Staphylococcus aureus RN4220 harboring plasmid LI50 by broth microdilution method. On the technique in general: Broth dilution looks for growth in wells or tubes with falling amounts of substance.
The subject of test [2] is Staphylococcus aureus. In words: Antimicrobial activity against Staphylococcus aureus RN4220 harboring plasmid LI50 by broth microdilution method. Format: functional. The method in brief: (§1)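 S. aureus RN4220 carrying the relevant shuttle plasmid, introduced by electroporation and selected on LB agar with 10 µg/ml chloramphenicol. MICs by broth microdilution per accepted recommendations. Disk diffusion: ca. 10^7 cells in 4 ml 0.6% soft agar over 1.5% LB agar with 10 µg/ml chloramphenicol. Paper disks (5 mm) held 20 µg erythromycin or 30 µg florfenicol. Plates incubated overnight at 37°C and photographed.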

Test [3] concerns Staphylococcus aureus. In words: Antimicrobial activity against cfr-deficient Staphylococcus aureus RN4220 harboring erm(B) gene by broth microdilution method. Format: functional. The method in brief:
as §1

Test [4] has as its system Staphylococcus aureus. The test can be described thus: Antimicrobial activity against methicillin-resistant Staphylococcus aureus CM05 by broth microdilution method. Format: functional. The method in brief: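 Clinical MRSA strain CM05. MICs determined by broth microdilution following accepted recommendations.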
Test [5] concerns Staphylococcus aureus. In words: Antimicrobial activity against erm(B)-deficient Staphylococcus aureus RN4220 harboring cfr gene by broth microdilution method. Format: functional. The method in brief: as §1
Test [6] concerns Staphylococcus aureus. In words: Antimicrobial activity against Staphylococcus aureus RN4220 harboring erm(B) and cfr gene by broth microdilution method.
The test system of test [7] is Staphylococcus aureus. In words: Antimicrobial activity against Staphylococcus aureus RN4220 harboring plasmid MS2 by broth microdilution method. Format: functional. The method in brief:
as §1

For test [8], the system named is Staphylococcus aureus. The test can be described thus: Antimicrobial activity against methicillin-resistant Staphylococcus aureus RN4220 harboring erm(B) and cfr gene assessed as modification of A2503 site in 23S rRNA. The format is functional.
Test [9] has as its system Staphylococcus aureus. In words: Antimicrobial activity against methicillin-resistant Staphylococcus aureus CM05 assessed as modification of A2503 site in 23S rRNA. The format is functional.
Test [10] relates to Staphylococcus aureus. The test can be described thus: Antimicrobial activity against Staphylococcus aureus RN4220 harboring cfr gene with mutagenized first codon CAG. The format is functional. The method in brief:
as §1

In test [11] the test system is Staphylococcus aureus. The test can be described thus: Antimicrobial activity against Staphylococcus aureus RN4220 harboring cfr gene with mutagenized second codon CAG. The format is functional. In a few lines:
as §1

In test [12] the test system is Staphylococcus aureus. The test can be described thus: Antimicrobial activity against methicillin-resistant Staphylococcus aureus CM05 assessed as modification of A2058 site in 23S rRNA. Format: functional.
In test [13] the test system is Staphylococcus aureus. The test can be described thus: Antimicrobial activity against Staphylococcus aureus RN4220 harboring erm(B) promoter-deficient plasmid MS2 by broth microdilution method.
In test [14] the test system is Staphylococcus aureus. In words: Antimicrobial activity against methicillin-resistant Staphylococcus aureus RN4220 harboring erm(B) and cfr gene assessed as modification of A2058 site in 23S rRNA. The format is functional.

Values after ≈ are worked out from the molar mass of the structure shown.

As to `CCC[C@@H]1C[C@@H](C(=O)N[C@@H]([C@H]2O[C@H](SC)[C@H](O)[C@@H](O)[C@H]2O)[C@H](C)Cl)N(C)C1` [CLINDAMYCIN], the MIC with Staphylococcus aureus [1] is under 1 µg/mL; in the test on Staphylococcus aureus [2], under 1 µg/mL; in the test with Staphylococcus aureus [3] it was over 1020 µg/mL; against Staphylococcus aureus [4], over 1020 µg/mL; in the test on Staphylococcus aureus [5], 1020 µg/mL (≈ 2410 µM); against Staphylococcus aureus [6], over 1020 µg/mL. Moreover, the MIC in the test on Staphylococcus aureus [7] was over 1020 µg/mL.

`CS(=O)(=O)c1ccc([C@@H](O)[C@@H](CF)NC(=O)C(Cl)Cl)cc1` [FLORFENICOL]: the MIC with Staphylococcus aureus [1] was 4 µg/mL (≈ 11.2 µM); in the test with Staphylococcus aureus [2], 4 µg/mL (≈ 11.2 µM); against Staphylococcus aureus [10], 128 µg/mL (≈ 357 µM); in the test on Staphylococcus aureus [11], 4 µg/mL (≈ 11.2 µM); against Staphylococcus aureus [13], 4 µg/mL (≈ 11.2 µM); against Staphylococcus aureus [6], 128 µg/mL (≈ 357 µM). The compound further came in with an MIC against Staphylococcus aureus [7] of 128 µg/mL (≈ 357 µM). The Activity with Staphylococcus aureus [8] was 16%; in the test on Staphylococcus aureus [9] it was 20%; with Staphylococcus aureus [12] it was 32%; in the test on Staphylococcus aureus [14], 20%.

Take `CC[C@H]1OC(=O)C[C@@H](O)[C@H](C)[C@@H](O[C@@H]2O[C@H](C)[C@@H](O[C@H]3C[C@@](C)(O)[C@@H](O)[C@H](C)O3)[C@H](N(C)C)[C@H]2O)[C@@H](CC=O)C[C@@H](C)C(=O)/C=C/C(C)=C/[C@@H]1CO[C@@H]1O[C@H](C)[C@@H](O)[C@@H](OC)[C@H]1OC` [TYLOSIN]: the minimal inhibitory concentration (MIC) in the test on Staphylococcus aureus [1] is 1 µg/mL (≈ 1.09 µM); against Staphylococcus aureus [2], 2 µg/mL (≈ 2.18 µM); against Staphylococcus aureus [3], 2000 µg/mL (≈ 2180 µM); against Staphylococcus aureus [5], 2 µg/mL (≈ 2.18 µM); against Staphylococcus aureus [6], 6000 µg/mL (≈ 6550 µM); in the test with Staphylococcus aureus [7], over 1020 µg/mL.

Take `O=C(N[C@H](CO)[C@H](O)c1ccc([N+](=O)[O-])cc1)C(Cl)Cl` [CHLORAMPHENICOL]: the MIC against Staphylococcus aureus [4] was found to be 64 µg/mL (≈ 198 µM).

In the test on Staphylococcus aureus [4], `CC(=O)NC[C@H]1CN(c2ccc(N3CCOCC3)c(F)c2)C(=O)O1` [LINEZOLID] came in with a minimal inhibitory concentration (MIC) of 8 µg/mL (≈ 23.7 µM).

Turning to SPIRAMYCIN, the MIC was over 4000 µg/mL against Staphylococcus aureus [3] and 128 µg/mL in the test on Staphylococcus aureus [5].

As to `C=C[C@]1(C)C[C@@H](OC(=O)CSCCN(CC)CC)[C@]2(C)[C@H](C)CC[C@]3(CCC(=O)[C@H]32)[C@@H](C)[C@@H]1O` [TIAMULIN], the results for the minimum inhibitory concentration (MIC) against Staphylococcus aureus [2], with Staphylococcus aureus [4] and in the test with Staphylococcus aureus [7] were 1 µg/mL (≈ 2.03 µM), 512 µg/mL (≈ 1040 µM) and 128 µg/mL (≈ 259 µM), respectively.

With `CC[C@H]1OC(=O)[C@H](C)[C@@H](O[C@H]2C[C@@](C)(OC)[C@@H](O)[C@H](C)O2)[C@H](C)[C@@H](O[C@@H]2O[C@H](C)C[C@H](N(C)C)[C@H]2O)[C@](C)(O)C[C@@H](C)C(=O)[C@H](C)[C@@H](O)[C@]1(C)O` [ERYTHROMYCIN], the minimum inhibitory concentration (MIC) is 0.5 µg/mL (≈ 0.681 µM) against Staphylococcus aureus [1]; 0.5 µg/mL (≈ 0.681 µM) in the test on Staphylococcus aureus [2]; over 1020 µg/mL against Staphylococcus aureus [10]; over 1020 µg/mL against Staphylococcus aureus [11]; 0.5 µg/mL (≈ 0.681 µM) against Staphylococcus aureus [13]; over 1020 µg/mL against Staphylococcus aureus [4]. Also, the MIC with Staphylococcus aureus [6] and against Staphylococcus aureus [7] was over 1020 µg/mL each time. Moreover, the Activity in the test with Staphylococcus aureus [8] is 11%; in the test on Staphylococcus aureus [9], 27%; with Staphylococcus aureus [12], 35%; in the test on Staphylococcus aureus [14], 23%.

For `CO[C@@H]1[C@@H](O[C@@H]2O[C@H](C)[C@@H](O[C@H]3C[C@@](C)(O)[C@@H](OC(=O)CC(C)C)[C@H](C)O3)[C@H](N(C)C)[C@H]2O)[C@@H](CC=O)C[C@@H](C)[C@@H](O)/C=C/C=C/C[C@@H](C)OC(=O)C[C@H]1OC(C)=O` [JOSAMYCIN], the minimum inhibitory concentration (MIC) against Staphylococcus aureus [1] was 1 µg/mL (≈ 1.21 µM); with Staphylococcus aureus [3], over 2000 µg/mL; with Staphylococcus aureus [5], 64 µg/mL (≈ 77.3 µM); in the test on Staphylococcus aureus [6], over 2000 µg/mL.

Usually MIC stands for the lowest concentration found to suppress growth. Low readings indicate inhibition by little substance, high ones a need for much substance.
